Test results as given in ChEMBL document CHEMBL2311271 (Eur J Med Chem, 2013).

Key:
[1] = Acute toxicity in ip dosed C57BL/6 mouse measured up to 14 days; format: organism-based; conditions: in vivo
Procedure, shortened: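 Healthy C57BL/6 mice (9–12 weeks, 18–22 g), fasted overnight, 10 per group (5 male, 5 female). Single i.p. dose, 1.0 to 500 mg/kg in 0.5% CMC-Na. Watched continuously for 2 h, intermittently over 24 h, then occasionally to day 14 for behaviour, deaths and delayed effects. Heart, liver and kidneys inspected at necropsy. LD50 derived graphically.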

769-P = experiment: Cytotoxicity against human 769-P cells by MTT assay; format: functional, cell-based
Procedure, shortened: (§1)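 Cells grown in RPMI-1640 with 10% fetal calf serum plus penicillin and streptomycin, 37 °C, 5% CO₂. Compounds in DMSO, final ≤2% (v/v), tested in 96-well cultures with MTT staining. IC₅₀ = concentration cutting optical density 50% versus untreated cells; three replicate wells per point; mean of three independent determinations.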

[2] = test system: Lewis lung carcinoma cell line; experiment: Antitumor activity against mouse LLC cells xenografted in mouse assessed as tumor inhibition at 40 mg/kg, ip qd for 7 days measured every 3 days for 21 days; format: functional; conditions: route intraperitoneal
OS-RC-2 = experiment: Cytotoxicity against human OS-RC2 cells by MTT assay; format: functional, cell-based; procedure, shortened: as §1
HepG2 = experiment: Cytotoxicity against human HepG2 cells by MTT assay; format: functional, cell-based; procedure, shortened: as §1
786-0 = experiment: Cytotoxicity against human 786-0 cells by MTT assay; format: functional, cell-based; procedure, shortened: as §1
SCaBER = experiment: Cytotoxicity against human SCaBER cells by MTT assay; format: functional, cell-based; procedure, shortened: as §1
A549 = experiment: Cytotoxicity against human A549 cells by MTT assay; format: functional, cell-based; procedure, shortened: as §1
U-251 = experiment: Cytotoxicity against human U251 cells by MTT assay; format: functional, cell-based; procedure, shortened: as §1
MCF7 = experiment: Cytotoxicity against human MCF7 cells by MTT assay; format: functional, cell-based; procedure, shortened: as §1
KB = experiment: Cytotoxicity against human KB cells by MTT assay; format: functional, cell-based; procedure, shortened: as §1
Mus musculus = experiment: Neurotoxicity in ip dosed C57BL/6 mouse assessed as tremble, twitch, jumping and supination response; format: toxicity, organism-based; conditions: in vivo
Procedure, shortened: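 C57BL/6 mice (9–12 weeks, 18–22 g), fasted overnight with water, dosed i.p. with 1.0–500 mg/kg in 0.5% CMC-Na; 10 per group (5 male, 5 female). Watched continuously 2 h for tremor, twitch, jumping, supination and other behavior, then intermittently to 24 h and occasionally to 14 days; killed day 14, with heart, liver and kidneys inspected.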

Bel-7402 = experiment: Cytotoxicity against human Bel7402 cells by MTT assay; format: functional, cell-based; procedure, shortened: as §1
[3] = Antitumor activity against mouse Sarcoma 180 cells xenografted in mouse assessed as tumor inhibition at 40 mg/kg, ip qd for 7 days measured every 3 days for 21 days; format: functional; conditions: Sarcoma-180, ip, route intraperitoneal
HeLa = experiment: Cytotoxicity against human HeLa cells by MTT assay; format: functional, cell-based; procedure, shortened: as §1
BGC-823 = experiment: Cytotoxicity against human BGC823 cells by MTT assay; format: functional, cell-based; procedure, shortened: as §1
HT-29 = experiment: Cytotoxicity against human HT-29 cells by MTT assay; format: functional, cell-based; procedure, shortened: as §1
[4] = Cytotoxicity against human Blu-87 cells by MTT assay; format: functional, cell-based; procedure, shortened: as §1
A-375 = experiment: Cytotoxicity against human A375 cells by MTT assay; format: functional, cell-based; procedure, shortened: as §1
[5] = Antitumor activity against mouse Sarcoma 180 cells xenografted in mouse assessed as tumor inhibition at 1.2 mg/kg, ip qd for 7 days measured every 3 days for 21 days; format: functional; conditions: Sarcoma-180, ip, route intraperitoneal
CWR22R = experiment: Cytotoxicity against human 22Rv1 cells by MTT assay; format: functional, cell-based; procedure, shortened: as §1
[6] = test system: Lewis lung carcinoma cell line; experiment: Antitumor activity against mouse LLC cells xenografted in mouse assessed as tumor inhibition at 1.2 mg/kg, ip qd for 7 days measured every 3 days for 21 days; format: functional; conditions: route intraperitoneal
[7] = test system: Lewis lung carcinoma cell line; experiment: Antitumor activity against mouse LLC cells xenografted in mouse assessed as tumor inhibition at 2.5 mg/kg, ip qd for 7 days measured every 3 days for 21 days; format: functional; conditions: route intraperitoneal
[8] = Antitumor activity against mouse Sarcoma 180 cells xenografted in mouse assessed as tumor inhibition at 2.5 mg/kg, ip qd for 7 days measured every 3 days for 21 days; format: functional; conditions: Sarcoma-180, ip, route intraperitoneal
[9] = Antitumor activity against mouse Sarcoma 180 cells xenografted in mouse assessed as tumor inhibition at 0.63 mg/kg, ip qd for 7 days measured every 3 days for 21 days; format: functional; conditions: Sarcoma-180, ip, route intraperitoneal
[10] = test system: Lewis lung carcinoma cell line; experiment: Antitumor activity against mouse LLC cells xenografted in mouse assessed as tumor inhibition at 0.63 mg/kg, ip qd for 7 days measured every 3 days for 21 days; format: functional; conditions: route intraperitoneal
[11] = Antitumor activity against mouse Sarcoma 180 cells xenografted in mouse assessed as tumor inhibition at 30 mg/kg, ip qd for 7 days measured every 3 days for 21 days; conditions: Sarcoma-180, ip, read-out: INH
[12] = test system: Lewis lung carcinoma cell line; experiment: Antitumor activity against mouse LLC cells xenografted in mouse assessed as tumor inhibition at 30 mg/kg, ip qd for 7 days measured every 3 days for 21 days; conditions: read-out: INH
[13] = test system: Lewis lung carcinoma cell line; experiment: Antitumor activity against mouse LLC cells xenografted in mouse assessed as tumor inhibition at 7.5 mg/kg, ip qd for 7 days measured every 3 days for 21 days; format: functional; conditions: route intraperitoneal
Procedure, shortened: (§2)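 Tumour cells passaged in mice for 7 days, then harvested. Viable cells (2 × 10⁶/mouse) injected s.c. into the armpit. Starting 24 h later, compound given i.p. once daily for 7 days, 10 female mice per group. Mice killed on day 21 after inoculation and tumours excised and weighed. Inhibition = (C − T)/C × 100, using mean tumour weights of treated (T) and negative control (C) groups.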

[14] = Antitumor activity against mouse Sarcoma 180 cells xenografted in mouse assessed as tumor inhibition at 7.5 mg/kg, ip qd for 7 days measured every 3 days for 21 days; format: functional; conditions: Sarcoma-180, ip, route intraperitoneal; procedure, shortened: as §2
[15] = test system: Lewis lung carcinoma cell line; experiment: Antitumor activity against mouse LLC cells xenografted in mouse assessed as tumor inhibition at 3 mg/kg, ip qd for 7 days measured every 3 days for 21 days; format: functional; conditions: route intraperitoneal
[16] = Antitumor activity against mouse Sarcoma 180 cells xenografted in mouse assessed as tumor inhibition at 3 mg/kg, ip qd for 7 days measured every 3 days for 21 days; format: functional; conditions: Sarcoma-180, ip, route intraperitoneal

SMILES | LD50 at 336 h [1] [mg/kg] | IC50 (769-P) [µM] | IC50 (OS-RC-2) [µM] | IC50 (HepG2) [µM] | IC50 (786-0) [µM] | IC50 (SCaBER) [µM] | IC50 (A549) [µM] | IC50 (U-251) [µM] | IC50 (MCF7) [µM] | IC50 (KB) [µM] | Activity (Mus musculus) | IC50 (Bel-7402) [µM] | IC50 (HeLa) [µM] | IC50 (BGC-823) [µM] | IC50 (HT-29) [µM] | IC50 [4] [µM] | IC50 (A-375) [µM] | IC50 (CWR22R) [µM] | also measured
CCn1c2cc(OCC(C)C)ccc2c2ccnc(C)c21 | 200 | 27 | 32 | 20.8 | 24.3 | 16.4 | 30.3 | 44.6 | 13.2 | 20.3 | Non-toxic | 21.9 | 23.3 | 29.8 | 16.9 | 14.2 |  |  | inhibition in vivo at 40 mg/kg [2]: 20.8%; inhibition in vivo at 40 mg/kg [3]: 27.8%
CCC(CC)Oc1ccc2c3cc[n+](Cc4ccccc4)c(C)c3n(CCCc3ccccc3)c2c1.[Br-] | 6.25 | < 1.5 | 2.5 | 3.1 | < 1.5 | 4.4 | 2 | 2.1 | 1.8 | < 1.5 | Non-toxic | 0.81 | 1.5 | 2.5 | 2 | 2.1 | < 1.5 | < 1.5 | inhibition in vivo at 1.2 mg/kg [5]: 41.5%; inhibition in vivo at 1.2 mg/kg [6]: 28%
CCn1c2cc(OCc3c(F)c(F)c(F)c(F)c3F)ccc2c2cc[n+](Cc3ccccc3)c(C)c21.[Br-] | 12.5 | 13 | 1.8 |  | 2.9 | 6.8 | 1.8 | 6.6 |  | 13.8 | Non-toxic |  |  |  | 1.6 | 17.7 | 3.8 | < 1.4 | inhibition in vivo at 2.5 mg/kg [7]: 23.7%; inhibition in vivo at 2.5 mg/kg [8]: 36.9%
Cc1c2c(cc[n+]1Cc1ccccc1)c1ccc(OCCCc3ccccc3)cc1n2CCCc1ccccc1.[Br-] | 3.75 | 2.9 | 3.1 | 3.8 | 2.2 | 7.7 | 3.3 | 0.74 | 6.6 | < 1.5 | Non-toxic | 2 | 3.1 | 2.5 | 2 | 1.5 | < 1.5 | 2.3 | inhibition in vivo at 0.63 mg/kg [9]: 46.1%; inhibition in vivo at 0.63 mg/kg [10]: 33.7%
O=P1(N(CCCl)CCCl)NCCCO1 (stereo unspecified) [CYCLOPHOSPHAMIDE ANHYDROUS] |  |  |  |  |  |  |  |  |  |  | Non-toxic |  |  |  |  |  |  |  | inhibition in vivo at 30 mg/kg [11]: 88.7%; inhibition in vivo at 30 mg/kg [12]: 85.6%
COc1ccc2c(c1)[nH]c1c(C)nccc12 [HARMINE] |  |  |  |  |  |  |  |  |  |  | Toxic |  |  |  |  |  |  |  | inhibition in vivo at 7.5 mg/kg [13]: 33.7%; inhibition in vivo at 7.5 mg/kg [14]: 30.8%
CCn1c2cc(OCCCc3ccccc3)ccc2c2ccnc(C)c21 | 200 | 22.6 |  | 11.4 | 13.2 | 6.5 | 22.6 | 28 | > 100 | 22.6 | Non-toxic | 13.5 | 30.2 | 11.9 | 11.8 | 16.7 | 19.7 |  | inhibition in vivo at 40 mg/kg [2]: 21.7%; inhibition in vivo at 40 mg/kg [3]: 26%
CCCCCCCCOc1ccc2c3cc[n+](Cc4ccccc4)c(C)c3n(CCCC)c2c1 |  | < 1.5 | < 1.5 | 2.7 | < 1.5 | 4.6 | < 1.5 | 2 | 4.1 | < 1.5 |  | 0.86 | 4 | 3.7 | 3.2 | 2 | < 1.5 | 2.9 | 
CCn1c2cc(OCC(C)C)ccc2c2cc[n+](Cc3ccccc3)c(C)c21.[Br-] | 12.5 | 5.2 | 10.6 | 9.6 | 8.5 | 34.1 | 11.6 | 17.3 | 11.1 | < 1.7 | Non-toxic | 3.2 | 4.9 | 10.6 | 4 | 25.9 | 7.8 |  | inhibition in vivo at 2.5 mg/kg [7]: 30%; inhibition in vivo at 2.5 mg/kg [8]: 44.2%
CCn1c2cc(OCCCc3ccccc3)ccc2c2cc[n+](Cc3ccccc3)c(C)c21.[Br-] | 15 | 5 | 2.2 | 7.6 | 1.5 | 16.2 | 2.3 | 10.5 | 2.8 | < 1.5 | Non-toxic | 2.4 | 2.2 | 7.6 | 4.2 | 17.3 | 2.4 |  | inhibition in vivo at 3 mg/kg [15]: 27.2%; inhibition in vivo at 3 mg/kg [16]: 53.1%
